The source of these data is ChEMBL document CHEMBL2040545, “Anti-influenza activity of marchantins, macrocyclic bisbibenzyls contained in liverworts” (2011).

Each structure is given as a SMILES string. Active and inactive are the calls of the source. The calls are words filed in the database; no cut-off is given here.

The target in experiment [1] is Polymerase acidic protein (Influenza A virus (A/Puerto Rico/8/1934(H1N1))) (UniProt P03433). The experiment can be described thus: Inhibition of PA endonuclease at 1 uM. It counts as functional. The method in brief: (§1)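 Recombinant His-tagged influenza A PA N-terminal endonuclease domain from E. coli, purified on Ni2+-agarose and then Q anion exchange, used at about 0.1 µM (0.35 µg/100 µl). Buffer at pH 7.3, 1 µg M13mp18 single-stranded circular DNA as substrate, compound at 1 or 10 µM. Digestion read by agarose electrophoresis with ethidium bromide staining. No-enzyme control included.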

The target is the same in experiment [2]. The experiment can be described thus: Inhibition of PA endonuclease at 10 uM. It counts as functional. The method in brief: as §1
For experiment [3] the target is unchanged. The experiment can be described thus: Inhibition of Influenza Viral Focus Formation at 13 uM relative to control. Conditions: Canis lupus familiaris, MDCK. It counts as functional, cell-based. Summed up:
(§2)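 MDCK cells infected with B/Malaysia/2506/2004 at m.o.i. 0.001, adsorbed 30 min at 37 °C, washed. Compound (50, 12.5 or 3.1 µM, DMSO vehicle) added in growth medium, no pre-incubation. Supernatant sampled daily over 3 days at 37°C. Each sample titrated 10-fold on fresh MDCK, ethanol-fixed after 1 day. Foci stained with anti-NP serum and the PAP/DAB method, then counted as FFU/ml.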

Experiment [4] has the same target. Nature of the experiment: Inhibition of Influenza Viral Focus Formation at 50 uM relative to control. It counts as functional, cell-based. Conditions: Canis lupus familiaris, MDCK. Summed up:
as §2

Experiment [5] in a line: (§3) Inhibition of Influenza Replication. The class given is functional, Canis lupus familiaris, MDCK. Summed up: (§4)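 MDCK monolayers (MEM, 10% FBS, 37 °C). Compounds at 6.25–50 µM, DMSO vehicle, premixed 30 min at 37°C with TCID50 of A/Hiroshima/52/2006 (H3N2), A/Solomon/3/2006 (H1N1) or B/Malaysia/2506/2004, then added to PBS-washed cells. Incubated 4 days at 34°C, 5% CO2. Cells fixed in 10% formaldehyde; surviving cells stained with naphthol blue black.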

A short description of experiment [6]: as §3. The class given is functional, Canis lupus familiaris, MDCK. Summed up:
as §4
This is another data set of the same source.

The nature of experiment [7]: as §3. It counts as functional, Canis lupus familiaris, MDCK. Summed up: as §4
This is another data set of the same source.

As a reminder, the inhibition is the drop in the measured response relative to a control, in per cent. Consider `Oc1ccc2cc1Oc1ccc(cc1)CCc1cccc(O)c1Oc1cccc(c1)CC2`, for which the inhibition result in experiment [1] and in experiment [2] was “inactive” each time.
In the case of `Oc1ccc2c(c1)CCc1ccc(O)c(c1)Oc1ccc(cc1)CCc1cccc(c1)O2`, the inhibition entry in experiment [1] and in experiment [2] was “inactive” in each case.
For the compound `COc1cc(O)cc(C(=O)c2cc(C)cc(OC)c2OC)c1CO`, the inhibition result in experiment [1] and in experiment [2] was “inactive” in each case.
`COc1c2ccoc2c(OC)c2oc(=O)ccc12`: the inhibition entry in experiment [1] and in experiment [2] was “inactive” each time.
As for `COc1ccc(/C=C/c2cc(OC)cc(=O)o2)cc1`, the inhibition entry in experiment [1] and in experiment [2] was “inactive” throughout.
With `COC1=CC(=O)O[C@@H](/C=C/c2ccccc2)C1`, the inhibition result in experiment [1] and in experiment [2] was “inactive” each time.
`CC(C)=CCOc1c2occc2cc2ccc(=O)oc12`: the inhibition result in experiment [1] and in experiment [2] was “inactive” each time.
Take `COc1ccc2c(c1)CCc1ccc(cc1)Oc1cc(ccc1O)CCc1ccc-2c(O)c1`: the inhibition result in experiment [1] and in experiment [2] was “inactive” each time. For the same compound, the inhibition in experiment [3] is -3.59%; in experiment [4], 5.56%.
On to `CC(C)[C@@H](C)/C=C/[C@@H](C)[C@H]1CCC2=C3C=CC4=CCCC[C@]4(C)[C@H]3CC[C@@]21C`, for which the inhibition result in experiment [1] and in experiment [2] was “inactive” throughout.
For the compound `Oc1cc2cc(c1O)Oc1ccc(cc1)CCc1cccc(O)c1Oc1cccc(c1)CC2` [MARCHANTIN A], the inhibition entry in experiment [1] is “inactive”. In addition, the inhibition in experiment [3] was determined as 2.33%; in experiment [4], 10.2%. In addition, in experiment [5], the Inhibition worked out at 50 µM. Also, the inhibition entry in experiment [2] was “Active”.
As to `COC1=CC(=O)O[C@@H](/C=C/c2ccc3c(c2)OCO3)C1`, the inhibition result in experiment [1] and in experiment [2] was “inactive” in each case.
With `Oc1cc2cc(c1O)Oc1ccc(cc1)CCc1ccc(O)c(O)c1Oc1cccc(c1)CC2`, in experiment [1], the inhibition result is “inactive”. For the same compound, the inhibition result in experiment [2] is “Active”.
For `COC1Cc2cccc(c2)Oc2c(O)cccc2CCc2ccc(cc2)Oc2cc1cc(O)c2O` (stereo unspecified) [MARCHANTIN E], in experiment [1], the inhibition entry is “inactive”. Moreover, the inhibition in experiment [3] was found to be 2.96%; in experiment [4], 4.44%. In addition, the Inhibition worked out at 50 µM in experiment [6], 25 µM in experiment [5] and 50 µM in experiment [7]. The inhibition result in experiment [2] is “Active”.
On to `C=CCc1ccc(O)c(-c2cc(CC=C)ccc2O)c1`, for which the inhibition entry in experiment [1] and in experiment [2] was “inactive” each time.
As to `COC(=O)c1[nH]c(C(=O)OC)c(-c2c[nH]c3ccc(O)cc23)c1-c1c[nH]c2ccccc12`, the inhibition entry in experiment [1] and in experiment [2] was “inactive” in each case.
With `COc1c2ccoc2cc2oc(=O)ccc12`, the inhibition entry in experiment [1] and in experiment [2] was “inactive” in each case.
As to `COc1ccc2ccc(=O)oc2c1CC=C(C)C`, the inhibition entry in experiment [1] and in experiment [2] was “inactive” throughout.
As to `COC1=CC(=O)O[C@@H](CCc2ccccc2)C1`, the inhibition result in experiment [1] and in experiment [2] was “inactive” each time.
With `COc1cccc2c1Oc1cccc(c1)CCc1cc(OC)c(OC)c(c1)Oc1ccc(cc1)CC2`, the inhibition result in experiment [1] and in experiment [2] was “inactive” each time. Besides, the inhibition was -2.75% in experiment [3] and 5.78% in experiment [4].
Take `C/C=C(\C)C(=O)CC1C2=CC(=O)[C@](C)(OC(C)=O)C(=O)C2=COC12OC(C)CCC2O` (stereo partly specified): the inhibition entry in experiment [1] and in experiment [2] was “inactive” throughout.
`COc1cc2c(cc1O)-c1ccc(O)cc1CCc1cc(O)c(O)c(c1)Oc1ccc(cc1)CC2`: in experiment [1], the inhibition result is “inactive”. The inhibition in experiment [3] is -4.66%; in experiment [4], 5.11%. Also, the inhibition result in experiment [2] was “Active”.
As for `COc1c2occc2cc2ccc(=O)oc12`, the inhibition entry in experiment [1] and in experiment [2] was “inactive” throughout.
`COc1cc(C)cc(C(=O)c2cc(O)cc(OC)c2CO)c1O`: the inhibition entry in experiment [1] and in experiment [2] was “inactive” in each case.
For `C[C@H]1OC(=O)C=C[C@@H]1O`, the inhibition entry in experiment [1] and in experiment [2] was “inactive” each time.
In the case of `COc1cccc2c(-c3ccc(O)c4c(OC)cccc34)ccc(O)c12`, the inhibition entry in experiment [1] and in experiment [2] was “inactive” each time.
As for `CC(C)=CCOc1c2ccoc2cc2oc(=O)ccc12`, the inhibition result in experiment [1] and in experiment [2] was “inactive” each time.
`CC1(C)OC1COc1c2occc2cc2ccc(=O)oc12` (stereo unspecified): the inhibition entry in experiment [1] and in experiment [2] was “inactive” throughout.
Turning to `COc1c2ccoc2c(OCC=C(C)C)c2oc(=O)ccc12`, the inhibition entry in experiment [1] and in experiment [2] was “inactive” throughout.
For `Oc1ccc2cc1Oc1ccc(cc1)CCc1cccc(c1)Oc1c(O)cccc1CC2`, the inhibition result in experiment [1] and in experiment [2] was “inactive” each time.
Regarding `COC(=O)c1[nH]c(C(=O)OC)c(-c2c[nH]c3ccc(O)cc23)c1-c1c[nH]c2ccc(O)cc12`, the inhibition entry in experiment [1] and in experiment [2] was “inactive” throughout.
For `Oc1cccc(CCc2ccc(Oc3cc(CCc4cccc(O)c4)cc(O)c3O)cc2)c1` [PERROTETTIN F], the inhibition result in experiment [1] is “inactive”. Besides, the Inhibition in experiment [5] came out at 50 µM. The inhibition result in experiment [2] was “Active”.
Consider `COc1cc(/C=C/c2ccccc2)oc(=O)c1`, for which the inhibition result in experiment [1] and in experiment [2] was “inactive” in each case.
In the case of `C=CCc1ccc(O)c(-c2ccc(O)c(CC=C)c2)c1`, the inhibition entry in experiment [1] and in experiment [2] was “inactive” throughout.
